# Measurements from ChEMBL document CHEMBL3046760, “Preharvest L-arginine treatment induced postharvest disease resistance to Botrysis cinerea in tomato fruits” (2011).
# Active and inactive are the calls of the source. The calls are words filed in the database; no cut-off is given here.
# Columns and labels:
# Botrytis cinerea [1] = assay: Effect on mycelial growth of Botryotinia fuckeliana relative to control; format: functional, organism-based
# Method in brief: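 Mycelial growth on PDA containing 1 mM L-arginine in the molten agar. A 7 mm B. cinerea disk was placed at the centre of a 90 mm dish and incubated at 25 °C. Colony diameter was read at 2, 3 and 4 days. Inhibition (%) = (control diameter − treated diameter)/(control diameter − 7 mm) × 100. Triplicate plates; the experiment was run twice.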
# Solanum lycopersicum [2] = assay: Induction of resistance to Botrytis cinerea-induced Solanum lycopersicum (tomato) fruit Solanum lycopersicum cv. No. 4 Zhongshu gray mold disease assessed as increase in NOS activity at 1 mM preharvest treatment measured after 3 days relative to control; format: functional, organism-based
# Method in brief: (§1)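 Plants received 1 mM L-arginine (5 mL) injected near the root, with a water control. Frozen fruit mesocarp was extracted in HEPES-KOH pH 7.6 buffer. For NO, extract was pretreated with catalase and SOD, oxyhemoglobin was added, and A550 was read at 37 °C against a buffer blank; results are given as μmol/g FW. NOS was measured by the hemoglobin assay on cytosolic/microsomal fractions. Three replicates.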
# Solanum lycopersicum [3] = assay: Induction of resistance to Botrytis cinerea-induced Solanum lycopersicum (tomato) fruit Solanum lycopersicum cv. No. 4 Zhongshu gray mold disease assessed as increase in NO content at 1 mM preharvest treatment measured after 3 days relative to control; format: functional, organism-based; method in brief: as §1
# Solanum lycopersicum [4] = assay: Induction of resistance to Botrytis cinerea-induced Solanum lycopersicum (tomato) fruit Solanum lycopersicum cv. No. 4 Zhongshu gray mold disease assessed as induction of total phenolics content at 1 mM preharvest treatment measured after 3 days relative to control; format: functional
# Method in brief: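 Plants received 1 mM L-arginine (5 mL) injected near the root, with a water control. A685 was calibrated against […] and expressed as catechin equivalents (mg/100 g FW). Mean of three replicates.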
# Solanum lycopersicum [5] = assay: Induction of resistance to Botrytis cinerea-induced Solanum lycopersicum (tomato) fruit Solanum lycopersicum cv. No. 4 Zhongshu gray mold disease assessed as induction of defensive enzyme beta-1,3-glucanase activity at 1 mM preharvest treatment measured after 9 days relative to control; format: functional
# Method in brief: (§2)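 Plants received 1 mM L-arginine (5 mL) injected near the root, with a water control. Fruit mesocarp was extracted in phosphate pH 6.8 (PAL, PPO) or acetate pH 5 (CHI, GLU) buffer. Readouts: PAL, L-phenylalanine in borate pH 8.8, 30 °C 1 h, A290. PPO, 0.1 M catechol, ΔA420 over 3 min. CHI, colloidal chitin at 40 °C then snailase, A585. GLU, 0.4% laminarin at 37 °C 1 h, DNS, A500. Three replicates.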
# Solanum lycopersicum [6] = assay: Induction of resistance to Botrytis cinerea-induced Solanum lycopersicum (tomato) fruit Solanum lycopersicum cv. No. 4 Zhongshu gray mold disease assessed as induction of defensive enzyme beta-1,3-glucanase activity at 1 mM preharvest treatment measured after 6 days relative to control; format: functional; method in brief: as §2
# Solanum lycopersicum [7] = assay: Induction of resistance to Botrytis cinerea-induced Solanum lycopersicum (tomato) fruit Solanum lycopersicum cv. No. 4 Zhongshu gray mold disease assessed as induction of defensive enzyme beta-1,3-glucanase activity at 1 mM preharvest treatment measured after 3 days relative to control; format: functional; method in brief: as §2
# Solanum lycopersicum [8] = assay: Induction of resistance to Botrytis cinerea-induced Solanum lycopersicum (tomato) fruit Solanum lycopersicum cv. No. 4 Zhongshu gray mold disease assessed as induction of defensive enzyme chitinase activity at 1 mM preharvest treatment measured after 3 days relative to control; format: functional; method in brief: as §2
# Solanum lycopersicum [9] = assay: Induction of resistance to Botrytis cinerea-induced Solanum lycopersicum (tomato) fruit Solanum lycopersicum cv. No. 4 Zhongshu gray mold disease assessed as induction of defensive enzyme polyphenoloxidase activity at 1 mM preharvest treatment measured after 3 days relative to control; format: functional, organism-based; method in brief: as §2
# Solanum lycopersicum [10] = assay: Induction of resistance to Botrytis cinerea-induced Solanum lycopersicum (tomato) fruit Solanum lycopersicum cv. No. 4 Zhongshu gray mold disease assessed as induction of defensive enzyme phenylalanine ammonialyase activity at 1 mM preharvest treatment measured after 9 days relative to control; format: functional, organism-based; method in brief: as §2
# Botrytis cinerea [11] = assay: Induction of resistance to Botryotinia fuckeliana-induced tomato fruit Solanum lycopersicum cv. No. 4 Zhongshu gray mold disease assessed as inhibition of lession area at 1 mM injected near root area measured after 12 days relative to control; format: functional; details: 288 h
# Method in brief: (§3)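 Plants received 5 mL of L-arginine (0.5, 1 or 5 mM) by injection at a cut near the root area, with distilled water as control; 30 plants per treatment. Green mature fruit were picked 0–12 days after treatment. Fruit were ethanol-sterilised and wounded at three equator sites, each receiving 10 μL of 2 × 10^5 conidia/mL. Fruit were kept at 25 °C, 90–95% RH. Incidence and lesion area (3.14 × (d/2)²) were scored at 4 days; three replicates.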
# Botrytis cinerea [12] = assay: Induction of resistance to Botryotinia fuckeliana-induced tomato fruit Solanum lycopersicum cv. No. 4 Zhongshu gray mold disease assessed as inhibition of lession area at 1 mM injected near root area measured after 9 days relative to control; format: functional; details: 216 h; method in brief: as §3
# Botrytis cinerea [13] = assay: Induction of resistance to Botryotinia fuckeliana-induced tomato fruit Solanum lycopersicum cv. No. 4 Zhongshu gray mold disease assessed as inhibition of lession area at 1 mM injected near root area measured after 6 days relative to control; format: functional; details: 144 h; method in brief: as §3
# Botrytis cinerea [14] = assay: Induction of resistance to Botryotinia fuckeliana-induced tomato fruit Solanum lycopersicum cv. No. 4 Zhongshu gray mold disease assessed as inhibition of lession area at 1 mM injected near root area measured after 3 days relative to control; format: functional; details: 72 h; method in brief: as §3
# Botrytis cinerea [15] = assay: Induction of resistance to Botryotinia fuckeliana-induced tomato fruit Solanum lycopersicum cv. No. 4 Zhongshu gray mold disease assessed as disease incidence at 5 mM injected near root area measured after 12 days relative to control; format: functional, organism-based; method in brief: as §3
# Botrytis cinerea [16] = assay: Induction of resistance to Botryotinia fuckeliana-induced tomato fruit Solanum lycopersicum cv. No. 4 Zhongshu gray mold disease assessed as disease incidence at 1 mM injected near root area measured after 12 days relative to control; format: functional, organism-based; method in brief: as §3
# Botrytis cinerea [17] = assay: Induction of resistance to Botryotinia fuckeliana-induced tomato fruit Solanum lycopersicum cv. No. 4 Zhongshu gray mold disease assessed as disease incidence at 0.5 mM injected near root area measured after 12 days relative to control; format: functional, organism-based; method in brief: as §3
# Botrytis cinerea [18] = assay: Induction of resistance to Botryotinia fuckeliana-induced tomato fruit Solanum lycopersicum cv. No. 4 Zhongshu gray mold disease assessed as disease incidence at 5 mM injected near root area measured after 6 days relative to control; format: functional; method in brief: as §3
# Botrytis cinerea [19] = assay: Induction of resistance to Botryotinia fuckeliana-induced tomato fruit Solanum lycopersicum cv. No. 4 Zhongshu gray mold disease assessed as disease incidence at 1 mM injected near root area measured after 6 days relative to control; format: functional; method in brief: as §3
# Botrytis cinerea [20] = assay: Induction of resistance to Botryotinia fuckeliana-induced tomato fruit Solanum lycopersicum cv. No. 4 Zhongshu gray mold disease assessed as disease incidence at 0.5 mM injected near root area measured after 6 days relative to control; format: functional; method in brief: as §3
# Botrytis cinerea [21] = assay: Induction of resistance to Botryotinia fuckeliana-induced tomato fruit Solanum lycopersicum cv. No. 4 Zhongshu gray mold disease assessed as disease incidence at 5 mM injected near root area measured after 3 days relative to control; format: functional; method in brief: as §3
# Botrytis cinerea [22] = assay: Induction of resistance to Botryotinia fuckeliana-induced tomato fruit Solanum lycopersicum cv. No. 4 Zhongshu gray mold disease assessed as disease incidence at 1 mM injected near root area measured after 3 days relative to control; format: functional; method in brief: as §3
# Botrytis cinerea [23] = assay: Induction of resistance to Botryotinia fuckeliana-induced tomato fruit Solanum lycopersicum cv. No. 4 Zhongshu gray mold disease assessed as disease incidence at 0.5 mM injected near root area measured after 3 days relative to control; format: functional; method in brief: as §3
smiles,measurement,setting,value
N=C(N)NCCC[C@H](N)C(=O)O [ARGININE],Activity,Botrytis cinerea [1],inactive
same,Activity,Solanum lycopersicum [2],Active
same,Activity,Solanum lycopersicum [3],Active
same,fold change (FC),Solanum lycopersicum [4],1.17
same,fold change (FC),Solanum lycopersicum [5],3.1
same,fold change (FC),Solanum lycopersicum [6],1.4
same,fold change (FC),Solanum lycopersicum [7],1.6
same,fold change (FC),Solanum lycopersicum [8],1.9
same,Activity,Solanum lycopersicum [9],Active
same,Activity,Solanum lycopersicum [10],Active
same,inhibition in vivo at 1000 µM,Botrytis cinerea [11],85%
same,inhibition in vivo at 1000 µM,Botrytis cinerea [12],90%
same,inhibition in vivo at 1000 µM,Botrytis cinerea [13],90%
same,inhibition in vivo at 1000 µM,Botrytis cinerea [14],86%
same,Activity,Botrytis cinerea [15],Active
same,Activity,Botrytis cinerea [16],Active
same,Activity,Botrytis cinerea [17],Active
same,Activity,Botrytis cinerea [18],38%
same,Activity,Botrytis cinerea [19],18%
same,Activity,Botrytis cinerea [20],31%
same,Activity,Botrytis cinerea [21],37%
same,Activity,Botrytis cinerea [22],16%
same,Activity,Botrytis cinerea [23],29%
